Source: ChEMBL document CHEMBL1833793 (Bioorg Med Chem Lett, 2011)
pIC50: −log10 of the molar value.

Key:
[1] = biological target: T1, Neuropeptide Y receptor type 1 (Homo sapiens, UniProt P25929); experiment: Antagonist activity at human NPY1 receptor assessed as calcium mobilization by FLIPR assay; type: functional
T1 sequence (P25929 whole entry): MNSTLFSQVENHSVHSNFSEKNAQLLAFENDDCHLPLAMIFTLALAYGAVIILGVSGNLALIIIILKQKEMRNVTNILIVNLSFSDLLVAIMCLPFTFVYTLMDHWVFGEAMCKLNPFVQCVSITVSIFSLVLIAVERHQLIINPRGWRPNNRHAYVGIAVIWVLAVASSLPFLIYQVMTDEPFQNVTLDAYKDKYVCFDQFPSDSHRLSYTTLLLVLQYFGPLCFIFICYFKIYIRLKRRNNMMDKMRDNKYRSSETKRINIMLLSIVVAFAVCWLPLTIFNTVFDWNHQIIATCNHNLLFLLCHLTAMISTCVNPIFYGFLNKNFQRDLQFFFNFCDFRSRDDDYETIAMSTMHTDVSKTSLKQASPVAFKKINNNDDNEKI

[2] = biological target: T2, Neuropeptide Y receptor type 2 (Homo sapiens, UniProt P49146); experiment: Antagonist activity at human NPY2 receptor assessed as calcium mobilization by FLIPR assay; type: functional
T2 sequence (P49146 whole entry): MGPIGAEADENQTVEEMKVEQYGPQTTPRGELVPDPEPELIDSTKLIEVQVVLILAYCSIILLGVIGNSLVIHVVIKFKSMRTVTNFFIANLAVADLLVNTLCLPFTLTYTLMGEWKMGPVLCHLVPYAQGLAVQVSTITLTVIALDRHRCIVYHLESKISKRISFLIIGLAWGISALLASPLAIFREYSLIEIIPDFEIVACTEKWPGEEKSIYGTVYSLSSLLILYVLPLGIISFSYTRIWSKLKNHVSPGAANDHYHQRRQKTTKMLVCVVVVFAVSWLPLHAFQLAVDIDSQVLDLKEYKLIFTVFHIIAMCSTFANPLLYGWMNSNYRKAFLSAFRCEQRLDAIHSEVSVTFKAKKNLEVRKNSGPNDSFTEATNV

[3] = biological target: Neuropeptide Y receptor type 4 (Homo sapiens, UniProt P50391); experiment: Antagonist activity at human NPY4 receptor assessed as calcium mobilization by FLIPR assay; type: functional
Chain of Neuropeptide Y receptor type 4 (P50391 whole entry): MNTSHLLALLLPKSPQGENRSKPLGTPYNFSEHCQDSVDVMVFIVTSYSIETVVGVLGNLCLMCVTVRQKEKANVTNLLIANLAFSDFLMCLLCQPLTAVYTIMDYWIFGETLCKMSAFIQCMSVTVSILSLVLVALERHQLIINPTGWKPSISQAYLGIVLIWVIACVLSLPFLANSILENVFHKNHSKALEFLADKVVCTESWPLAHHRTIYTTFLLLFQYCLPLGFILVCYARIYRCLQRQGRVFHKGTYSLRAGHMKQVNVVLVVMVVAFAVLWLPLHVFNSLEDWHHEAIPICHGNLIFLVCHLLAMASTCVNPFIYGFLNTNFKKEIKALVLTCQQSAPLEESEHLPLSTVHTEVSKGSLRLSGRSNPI

[4] = system: Liver microsomes; experiment: Intrinsic clearance in rat liver microsome; type: ADME
[5] = Plasma protein binding in human; type: ADME, cell-free; settings: read-out: PPB (converted)
[6] = biological target: Cytochrome P450 2D6 (Homo sapiens, UniProt P10635); experiment: Inhibition of CYP2D6; type: ADME
Chain of Cytochrome P450 2D6 (P10635 whole entry): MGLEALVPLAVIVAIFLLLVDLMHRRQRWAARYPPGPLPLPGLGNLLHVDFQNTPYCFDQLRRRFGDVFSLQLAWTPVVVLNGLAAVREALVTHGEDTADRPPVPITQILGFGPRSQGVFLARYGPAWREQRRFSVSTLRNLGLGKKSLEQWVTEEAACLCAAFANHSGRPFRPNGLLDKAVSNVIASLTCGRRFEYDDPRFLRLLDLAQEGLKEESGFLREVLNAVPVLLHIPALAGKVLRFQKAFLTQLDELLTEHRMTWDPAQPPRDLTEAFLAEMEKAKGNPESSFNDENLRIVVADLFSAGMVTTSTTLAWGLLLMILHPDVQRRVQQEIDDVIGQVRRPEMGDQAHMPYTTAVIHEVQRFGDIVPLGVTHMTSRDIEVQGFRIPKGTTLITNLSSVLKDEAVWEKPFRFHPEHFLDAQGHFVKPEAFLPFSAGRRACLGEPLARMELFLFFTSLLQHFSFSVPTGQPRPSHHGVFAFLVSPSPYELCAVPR

[7] = Apparent permeability from apical to basolateral side of the human Caco2 cells; type: ADME, cell-based; settings: Caco-2
[8] = Oral bioavailability in Sprague-Dawley rat at 2 mg/kg by HPLC analysis; type: ADME, organism-based; settings: in vivo
Outline: (§1)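 Male Sprague-Dawley rats (200–250 g, n = 2) with jugular and carotid cannulae, dosed 1 mg/kg iv and 2 mg/kg po in crossover after 24 h washout. Vehicle was 20% beta cyclodextrin, pH adjusted with methanesulfonic acid to give a solution. Automated serial blood sampling took 12 time points over 24 h. Plasma was quantified by HPLC-MS/MS, with noncompartmental analysis.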

[9] = Plasma clearance in Sprague-Dawley rat at 1 mg/kg, iv and 2 mg/kg, po by HPLC analysis; type: ADME, organism-based; outline: as §1
[10] = Tmax in Sprague-Dawley rat at 1 mg/kg, iv and 2 mg/kg, po by HPLC analysis; type: ADME, organism-based; settings: in vivo
Outline: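 Male Sprague–Dawley rats (n = 2) with jugular and carotid cannulae, 200–250 g, dosed 1 mg/kg iv and 2 mg/kg po in crossover after a 24 h washout. Vehicle was 20% beta-cyclodextrin, pH adjusted with methanesulfonic acid. Twelve serial blood samples were taken over 24 h, plasma measured by HPLC-MS/MS, and parameters derived by noncompartmental analysis.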

[11] = system: Rattus norvegicus; experiment: Inhibition of cPP-induced food intake in po dosed rat administered 1 to 24 hrs before cPP challenge measured for 1 hr; type: functional, organism-based
Outline: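 Rats with lateral-ventricle cannulae dosed po with 20% cyclodextrin vehicle or drug (3, 10, 30 mg/kg) 1, 2, 4, 6 or 24 h before i.c.v. cPP (0.6 nmol); food intake monitored 1 h; randomized weekly crossover, n = 2/condition, 16–20 per group; percent of vehicle + cPP intake, one-way ANOVA with Newman–Keuls.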

[12] = Plasma concentration in cPP-induced feeding rat model at 3 mg/kg, po after 1 hr; type: ADME, organism-based; parameters: dose 3 mg/kg, route oral
Outline: (§2)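 Satellite rats (n = 2/dose) sampled each week alongside the cPP feeding test; Lu-series dosed po at 3, 10 or 30 mg/kg as suspension in 20% HP-β-cyclodextrin; plasma (ng/mL) and brain tissue (ng/g) levels taken at 1, 2, 4, 6 and 24 h post-dose; mean ± SD reported.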

[13] = Plasma concentration in cPP-induced feeding rat model at 3 mg/kg, po after 2 hrs; type: ADME, organism-based; parameters: dose 3 mg/kg, route oral; outline: as §2
[14] = Plasma concentration in cPP-induced feeding rat model at 3 mg/kg, po after 4 hrs; type: ADME, organism-based; parameters: dose 3 mg/kg, route oral
Outline: (§3)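 Satellite rats (n = 2/dose per week), cannulated in the lateral cerebral ventricle for the feeding study, dosed orally at 3, 10 or 30 mg/kg as a suspension in 20% HP-β-cyclodextrin. Plasma was sampled 1, 2, 4, 6 or 24 h after dosing, alongside i.c.v. cPP (0.6 nmol) feeding tests. Values are given as mean with SD.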

[15] = Plasma concentration in cPP-induced feeding rat model at 3 mg/kg, po after 6 hrs; type: ADME, organism-based; parameters: dose 3 mg/kg, route oral; outline: as §3
[16] = Drug uptake in brain of cPP-induced feeding rat model at 3 mg/kg, po after 1 hr; type: ADME, organism-based; parameters: dose 3 mg/kg, route oral; settings: read-out: Drug uptake; outline: as §2
[17] = Plasma concentration in cPP-induced feeding rat model at 10 mg/kg, po after 2 hrs; type: ADME, organism-based; parameters: dose 10 mg/kg, route oral; outline: as §2
[18] = Plasma concentration in cPP-induced feeding rat model at 10 mg/kg, po after 4 hrs; type: ADME, organism-based; parameters: dose 10 mg/kg, route oral; outline: as §2
[19] = Plasma concentration in cPP-induced feeding rat model at 10 mg/kg, po after 6 hrs; type: ADME, organism-based; parameters: dose 10 mg/kg, route oral; outline: as §2
[20] = Drug uptake in brain of cPP-induced feeding rat model at 10 mg/kg, po after 1 hr; type: ADME, organism-based; parameters: dose 10 mg/kg, route oral; settings: read-out: Drug uptake; outline: as §2
[21] = Drug uptake in brain of cPP-induced feeding rat model at 10 mg/kg, po after 2 hrs; type: ADME, organism-based; parameters: dose 10 mg/kg, route oral; settings: read-out: Drug uptake; outline: as §2
[22] = Drug uptake in brain of cPP-induced feeding rat model at 30 mg/kg, po after 4 hrs; type: ADME, organism-based; parameters: dose 30 mg/kg, route oral; settings: read-out: Drug uptake; outline: as §2
[23] = Drug uptake in brain of cPP-induced feeding rat model at 30 mg/kg, po after 6 hrs; type: ADME, organism-based; parameters: dose 30 mg/kg, route oral; settings: read-out: Drug uptake; outline: as §2
[24] = system: Brain; experiment: Free drug level in brain of cPP-induced feeding rat model; type: ADME, tissue-based; settings: in vivo
[25] = Plasma clearance in mouse at 1 mg/kg, iv and 2 mg/kg, po by HPLC analysis; type: ADME, organism-based

Compound: CS(=O)(=O)NC[C@H]1CC[C@H](Nc2nc3c(s2)CCSc2ccccc2-3)CC1
- pIC50 [1]: < 6.00
- pIC50 [2]: < 6.00
- pIC50 [3]: < 6.00
- CL [4]: 40 mL/min
- fraction unbound [5]: 0.018
- pIC50 [6]: < 5.00
- Papp A→B [7]: 36.7 ×10⁻⁶ cm/s
- bioavailability [8]: 92%
- clearance [9]: 18.3 mL/min/kg
- Tmax [10]: 1.9 h
- inhibition [11]: Dose-dependent effect
- concentration at 1 h [12]: 54 ng/mL
- concentration at 2 h [13]: 87 ng/mL
- concentration at 4 h [14]: 52 ng/mL
- concentration at 6 h [15]: 30 ng/mL
- concentration at 1 h [16]: 54 ng/g
- concentration at 2 h [17]: 260 ng/mL
- concentration at 4 h [18]: 141 ng/mL
- concentration at 6 h [19]: 46 ng/mL
- concentration at 1 h [20]: 179 ng/g
- concentration at 2 h [21]: 244 ng/g
- concentration at 4 h [22]: 643 ng/g
- concentration at 6 h [23]: 401 ng/g
- Drug uptake [24]: 0.4 nM
- clearance [25]: 5 mL/min/kg
